Results reported in ChEMBL document CHEMBL4706709, “Withanolides from dietary tomatillo suppress HT1080 cancer cell growth by targeting mutant IDH1” (Bioorg Med Chem, 2021).
Active and inactive are the calls of the source. The rule behind the calls is not given here.

What was measured:
[1] = molecular target: T1, Isocitrate dehydrogenase [NADP] cytoplasmic (Homo sapiens, UniProt O75874, R132H); experiment: Binding affinity to C-terminal His6-tagged IDH1 R132H mutant (unknown origin) expressed in Escherichia coli BL21 (DE) measured after 20 mins by Red-NHS fluorescence dye-based microscale thermophoresis analysis
In short: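 IDH1 R132H fluorescently labelled (RED kit) and used at 20 nM in 20 mM HEPES pH 7.5 with 0.05% Tween-20. Mixed 1:1 with a ligand dilution series, 20 min at room temperature. Loaded in standard capillaries, 10 min at 25 °C. Thermophoresis read at 20% laser and 100% LED power, Kd fitted from the curve.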

[2] = molecular target: T1, Isocitrate dehydrogenase [NADP] cytoplasmic; experiment: Inhibition of C-terminal His6-tagged IDH1 R132H mutant (unknown origin) expressed in Escherichia coli BL21 (DE) using alpha-ketoglutarate as substrate preincubated for 10 mins followed by substrate addition and measured at 1 min interval for 20 mins in presence of NADPH
In short: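 His-tagged IDH1 R132H at 2 μM in 50 mM HEPES pH 7.5 with 4 mM MgCl2 and 100 μM NADPH. Compound preincubated with enzyme 10 min, then reaction started with 2 mM α-KG. NADPH consumption read at 340 nm every 1 min for 20 min. IC50 from mean of three independent assays.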

[3] = molecular target: Isocitrate dehydrogenase [NADP] cytoplasmic (Homo sapiens, UniProt O75874); experiment: Inhibition of wild-type IDH1 (unknown origin) in presence of sodium(D)-isocitrate and NADP+
In short: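 Wild-type IDH1 purified at 43 nM in 50 mM HEPES pH 7.5 with 50 μM sodium D-isocitrate, 4 mM MgCl2 and 1 mM NADP+. NADPH production monitored at 340 nm. IC50 from mean of three independent assays.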

[4] = system: HT-1080; experiment: Induction of apoptosis in human HT-1080 cells assessed as necrotic cells at 6.5 uM measured after 48 hrs by Annexin V-FITC/propidium iodide staining based flow cytometry (reference value: 30.2%); format: functional
[5] = system: HT-1080; experiment: Induction of apoptosis in human HT-1080 cells assessed as late apoptotic cells at 6.5 uM measured after 48 hrs by Annexin V-FITC/propidium iodide staining based flow cytometry (reference value: 3.2%); format: functional
[6] = system: HT-1080; experiment: Antiproliferative activity against human HT-1080 cells assessed as reduction in number of EdU-positive cells measured after 24 hrs by EdU and DAPI staining based fluorescence microscopic analysis; format: functional, cell-based; settings: dose 3.25-6.5 µM
In short: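 Log-phase HT1080 cells treated 24 h with 3.25 or 6.5 μM compound or DMSO. Then 50 μM EdU in serum-free DMEM for 2 h. Fixed in 4% paraformaldehyde, quenched with glycine, permeabilised with 0.5% Triton X-100. Apollo dye reaction for 30 min, DAPI nuclear counterstain, fluorescence microscopy. Three repeats.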

[7] = system: Isocitrate dehydrogenase [NADP] cytoplasmic (Homo sapiens), O75874 [R132H]; experiment: Inhibition of IDH1 […] assessed as reduction in R-2-HG concentration measured after 48 hrs by LC-MS/MS analysis; format: cell-based; settings: dose 0.94-30 µM
In short: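 HT1080 cells treated 48 h with 0.94–30 μM compound or DMSO. Medium diluted in methanol and centrifuged. R-2-HG in the supernatant quantified by LC-MS/MS (ESI, MRM) on a C18 column, gradient of methanol against 10 mM ammonium acetate pH 7.4. Peak area normalised to internal standard, IC50 from the dose–response curve.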

[8] = system: Isocitrate dehydrogenase [NADP] cytoplasmic (Homo sapiens), O75874 [R132H]; experiment: Inhibition of IDH1 […] assessed as down regulation of H3K9me3 expression at 6.5 uM measured after 48 hrs by DAPI staining based immunofluorescence microscopic analysis; format: cell-based
In short: (§1)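 HT1080 cells on slides exposed 48 h to 3.25 or 6.5 μM compound. Fixed in 4% paraformaldehyde 15 min, permeabilised with 0.1% Triton X-100 for 5 min at 4 °C, blocked 2 h in 5% BSA. Primary antibody (H3K9me3, HIF-1α or p53, 1:100) overnight at 4 °C. Fluorescent secondary (1:500) 1 h in the dark, DAPI counterstain, imaged.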

[9] = system: HT-1080; experiment: Antiproliferative activity against human HT-1080 cells assessed as reduction in cell proliferation measured after 48 hrs by CCK8 assay; format: functional, cell-based; settings: HT-1080, 48 h
In short: (§2)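 HT1080 cells (IDH1 R132C) in high-glucose DMEM with 10% FBS, 37 °C, 5% CO2. Adherent cells exposed to compound in fresh medium for 48 h, DMSO kept below 0.5%. Viability by CCK8, absorbance at 450 nm. Three repeats.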

[10] = system: HT-1080; experiment: Induction of apoptosis in human HT-1080 cells assessed as nuclear fragmentation at 3.25 to 6.5 uM measured after 48 hrs by Hoechst 33258 and DAPI staining based fluorescence microscopic analysis; format: functional, cell-based; settings: dose 3.25-6.5 µM
In short: (§3)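 HT1080 cells exposed 48 h to 3.25 or 6.5 μM compound. Blocked 2 h, then stained 30 min with Hoechst 33258. Nuclear morphology viewed by fluorescence microscopy (×200).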

[11] = system: HT-1080; experiment: Induction of apoptosis in human HT-1080 cells assessed as early apoptotic cells at 6.5 uM measured after 48 hrs by Annexin V-FITC/propidium iodide staining based flow cytometry (reference value: 0%); format: functional
[12] = system: HT-1080; experiment: Antiproliferative activity against human HT-1080 cells transfected with shIDH1 R132C assessed as reduction in cell proliferation at 1.25 to 10 uM measured after 48 hrs by CCK8 assay; format: functional, cell-based; settings: dose 1.25-10 µM; in short: as §2
[13] = system: Isocitrate dehydrogenase [NADP] cytoplasmic (Homo sapiens), O75874 [R132H]; experiment: Inhibition of IDH1 […] assessed as increase in p53 expression at 3.25 to 6.5 uM measured after 48 hrs by DAPI staining based immunofluorescence microscopic analysis; format: cell-based; settings: dose 3.25-6.5 µM; in short: as §1
[14] = system: Isocitrate dehydrogenase [NADP] cytoplasmic (Homo sapiens), O75874 [R132H]; experiment: Inhibition of IDH1 […] assessed as down regulation of H3K9me3 expression at 3.25 to 6.5 uM measured after 48 hrs by Western blot analysis; format: cell-based; settings: dose 3.25-6.5 µM
In short: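 HT1080 cells in 6-well plates treated 48 h. Lysed in RIPA, protein measured by BCA. Run on 12% SDS-PAGE, blotted to PVDF, blocked in 5% milk 1 h. Probed with H3K9me3 primary antibody, β-actin also available, then HRP secondary.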

[15] = system: HT-1080; experiment: Induction of apoptosis in human HT-1080 cells assessed as viable cells at 6.5 uM measured after 48 hrs by Annexin V-FITC/propidium iodide staining based flow cytometry (reference value: 66.6%); format: functional; settings: read-out: Activity
[16] = system: Isocitrate dehydrogenase [NADP] cytoplasmic (Homo sapiens), O75874 [R132H]; experiment: Inhibition of IDH1 […] assessed as reduction in HIF-1alpha accumulation at 3.25 to 6.5 uM measured after 48 hrs by DAPI staining based immunofluorescence microscopic analysis; format: cell-based; settings: dose 3.25-6.5 µM; in short: as §1
[17] = system: HT-1080; experiment: Induction of apoptosis in human HT-1080 cells assessed as appearance of densely stained nucleus at 3.25 to 6.5 uM measured after 48 hrs by Hoechst 33258 and DAPI staining based fluorescence microscopic analysis; format: functional, cell-based; settings: dose 3.25-6.5 µM; in short: as §3

T1 sequence (O75874 2-414 R132H limits assumed): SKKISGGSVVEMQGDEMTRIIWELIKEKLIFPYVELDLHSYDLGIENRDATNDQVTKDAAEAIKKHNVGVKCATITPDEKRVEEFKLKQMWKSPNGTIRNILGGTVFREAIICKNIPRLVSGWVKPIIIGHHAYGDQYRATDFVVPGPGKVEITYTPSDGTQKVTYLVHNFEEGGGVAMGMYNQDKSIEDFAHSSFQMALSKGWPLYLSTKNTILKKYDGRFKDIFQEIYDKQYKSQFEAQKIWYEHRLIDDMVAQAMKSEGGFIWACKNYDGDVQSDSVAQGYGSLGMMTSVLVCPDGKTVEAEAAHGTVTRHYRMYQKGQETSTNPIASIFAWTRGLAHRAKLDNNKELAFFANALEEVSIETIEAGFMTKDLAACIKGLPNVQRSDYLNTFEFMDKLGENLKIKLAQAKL
Sequence of Isocitrate dehydrogenase [NADP] cytoplasmic (Homo sapiens), O75874 [R132H] (O75874 whole entry R132H): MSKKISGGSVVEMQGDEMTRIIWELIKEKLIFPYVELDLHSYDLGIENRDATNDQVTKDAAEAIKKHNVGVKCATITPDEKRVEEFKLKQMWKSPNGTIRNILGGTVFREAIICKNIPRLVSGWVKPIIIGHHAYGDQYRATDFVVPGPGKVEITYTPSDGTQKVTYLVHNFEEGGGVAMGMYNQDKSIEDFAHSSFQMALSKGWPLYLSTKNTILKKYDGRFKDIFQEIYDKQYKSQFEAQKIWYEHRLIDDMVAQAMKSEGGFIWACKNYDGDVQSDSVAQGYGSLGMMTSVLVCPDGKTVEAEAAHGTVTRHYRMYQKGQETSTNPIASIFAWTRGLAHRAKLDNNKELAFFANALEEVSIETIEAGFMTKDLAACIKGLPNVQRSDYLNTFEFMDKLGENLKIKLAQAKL
Sequence of Isocitrate dehydrogenase [NADP] cytoplasmic (Homo sapiens, UniProt O75874) (O75874 whole entry): as the sequence (O75874 whole entry R132H) above, with H132R counted along it

SMILES	Kd [1] [µM]	IC50 [2] [µM]	IC50 [3] [µM]	Activity [4] [%]	Activity [5] [%]	Activity [6]	inhibition [7]	inhibition [8]	IC50 [9] [µM]	Activity [10]	Activity [11] [%]	Activity [12]	inhibition [13]	inhibition [14]	viability at 6.5 µM [15] [%]	inhibition [16]	Activity [17]
C[C@]12C(=O)C=CCC1=CC[C@@H]1[C@@H]2CC[C@]2(O)C(=O)O[C@@]3(C)[C@H]4C[C@]5(C)[C@@H](CO[C@@]16O[C@@]32[C@H]5C6=O)C(=O)O4 [PHYSALIN B]	45.3	1.26	> 200														
C[C@@]12C[C@H]3OC(=O)[C@@H]1CO[C@]14O[C@@]5([C@H]2C1=O)[C@@]3(C)OC(=O)[C@@]5(O)CC[C@H]1[C@H]4C[C@H]2O[C@]23CC=CC(=O)[C@]13C	15.3	0.63	> 200	1.1	23.9	Dose-dependent effect	Dose-dependent effect	Active	2.41	Active	55	Active	Active	Active	19.9	Active	Active
